# Measured values published in ChEMBL document CHEMBL1123760, “Synthesis and oral antifungal activity of novel azolylpropanolones and related compounds” (1987).
# Experiments:
# Format in all cases: functional
# Aspergillus fumigatus = experiment: In vitro antifungal activity against Aspergillus fumigatus
# Summary of the method: (§1)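 Broth microdilution MIC in Sabouraud's glucose broth; final inocula 1 × 10^5 cells/mL (yeast) or 1 × 10^5 conidia/mL (mold and dermatophyte).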
# Candida albicans [1] = experiment: In vitro antifungal activity against Candida albicans; summary of the method: as §1
# Candida albicans [2] = experiment: Minimum effective concentration for inhibition of pseudomycelium formation in Candida albicans; details: for minimal effective concentration: Candida albicans, read-out: MEC
# Summary of the method: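 C. albicans KE-2 (clinical isolate) at a final 1 × 10^6 yeast cells/mL in EMEM with 20% calf serum; compounds diluted by the same microtiter system as for MICs. After incubation, wells were Giemsa-stained (5% in phosphate buffer) and read by microscope. MEC is the lowest concentration preventing typical pseudomycelium formation.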
# Trichophyton benhamiae = experiment: In vitro antifungal activity against Trichophyton asteroides; summary of the method: as §1
# [3] = Aspergillus fumigatus, read-out: MIC
# [4] = Candida albicans, read-out: MIC
# [5] = Trichophyton benhamiae, read-out: MIC
Structure (SMILES),MIC (Aspergillus fumigatus; [3]),MIC (Candida albicans [1]; [4]),minimal effective concentration (Candida albicans [2]),MIC (Trichophyton benhamiae; [5]),MEC (Candida albicans [2]),MIC (Trichophyton benhamiae),MIC (Aspergillus fumigatus),MIC (Candida albicans [1])
Fc1ccc([C@H]2OC(=S)O[C@]2(Cn2cncn2)c2ccc(Cl)cc2Cl)cc1,> 100 µg/mL,100 µg/mL,10 µg/mL,3.1 µg/mL,,,,
OC(c1ccccc1Cl)C(O)(Cn1cncn1)c1ccccc1 (stereo not drawn),> 100 µg/mL,> 100 µg/mL,> 20 µg/mL,0.8 µg/mL,,,,
CCC[C@H]1OC(=O)O[C@]1(Cn1cncn1)c1ccc(Cl)cc1,> 100 µg/mL,> 100 µg/mL,0.31 µg/mL,1.6 µg/mL,,,,
OC(c1ccccc1)C(O)(Cn1cncn1)c1ccccc1 (stereo not drawn),> 100 µg/mL,> 100 µg/mL,> 20 µg/mL,25 µg/mL,,,,
O=C(c1ccc(F)cc1)C(O)(Cn1ccnc1)c1ccc(Cl)cc1Cl (stereo not drawn),> 100 µg/mL,> 100 µg/mL,1.25 µg/mL,0.1 µg/mL,,,,
O=C1O[C@H](c2ccc(Cl)cc2)[C@](Cn2cncn2)(c2ccc(Cl)cc2Cl)O1,,,,,0.08 µg/mL,0.1 µg/mL,,
O=C1O[C@H](c2ccc(Cl)cc2Cl)[C@@](Cn2cncn2)(c2ccccc2)O1,> 100 µg/mL,> 100 µg/mL,1.25 µg/mL,0.4 µg/mL,,,,
OC(Cc1ccc(Cl)cc1)(c1ccc(F)cc1)C(O)(Cn1cncn1)c1ccc(Cl)cc1 (stereo not drawn),> 100 µg/mL,> 100 µg/mL,20 µg/mL,> 100 µg/mL,,,,
O=C1O[C@H](c2ccc(Cl)cc2)[C@@](Cn2cncn2)(c2ccc(Cl)cc2)O1,> 100 µg/mL,50 µg/mL,1.25 µg/mL,0.8 µg/mL,,,,
CCCCCC(O)(Cn1cncn1)C(=O)c1ccc(Cl)cc1 (stereo not drawn),> 100 µg/mL,100 µg/mL,0.63 µg/mL,0.2 µg/mL,,,,
OC(c1ccc(Cl)cc1Cl)C(O)(Cn1cncn1)c1ccc(Cl)cc1 (stereo not drawn),> 100 µg/mL,100 µg/mL,0.31 µg/mL,0.1 µg/mL,,,,
CCCCC(O)(c1ccccc1)C(O)(Cn1cncn1)c1ccc(Cl)cc1Cl (stereo not drawn),> 100 µg/mL,> 100 µg/mL,2.5 µg/mL,0.2 µg/mL,,,,
O=C(c1ccc(F)cc1)C(O)(Cn1cncn1)c1ccc(F)cc1 (stereo not drawn),> 100 µg/mL,100 µg/mL,10 µg/mL,0.79 µg/mL,,,,
Fc1ccc([C@H]2OCO[C@]2(Cn2cncn2)c2ccc(Cl)cc2Cl)cc1,> 100 µg/mL,> 100 µg/mL,0.31 µg/mL,0.1 µg/mL,,,,
CC(C)(O)C(O)(Cn1cncn1)c1ccccc1 (stereo not drawn),> 100 µg/mL,> 100 µg/mL,> 20 µg/mL,6.3 µg/mL,,,,
O=C(c1cccc(Cl)c1)C(O)(Cn1cncn1)c1cccc(Cl)c1 (stereo not drawn),> 100 µg/mL,> 100 µg/mL,> 20 µg/mL,3.13 µg/mL,,,,
O=C1O[C@H](c2ccc(F)cc2)[C@@](Cn2cncn2)(c2ccc(F)cc2)O1,> 100 µg/mL,> 100 µg/mL,2.5 µg/mL,3.1 µg/mL,,,,
CC(O)(c1ccc(Cl)cc1Cl)C(O)(Cn1cncn1)c1ccc(Cl)cc1 (stereo not drawn),50 µg/mL,100 µg/mL,1.25 µg/mL,0.1 µg/mL,,,,
COc1ccc(C(=O)C(O)(Cn2cncn2)c2ccc(OC)cc2)cc1 (stereo not drawn),> 100 µg/mL,> 100 µg/mL,> 20 µg/mL,12.5 µg/mL,,,,
CCCC(O)(Cn1cncn1)C(=O)c1ccc(Cl)cc1 (stereo not drawn),50 µg/mL,> 100 µg/mL,0.31 µg/mL,0.8 µg/mL,,,,
CC(O)(c1ccc(F)cc1)C(O)(Cn1ccnc1)c1ccccc1Cl (stereo not drawn),100 µg/mL,> 100 µg/mL,1.25 µg/mL,0.1 µg/mL,,,,
COc1ccccc1C(=O)C(O)(Cn1cncn1)c1ccccc1OC (stereo not drawn),> 100 µg/mL,> 100 µg/mL,> 20 µg/mL,12.5 µg/mL,,,,

Structure (SMILES),MIC (Aspergillus fumigatus; [3]),MIC (Candida albicans [1]; [4]),minimal effective concentration (Candida albicans [2]),MIC (Trichophyton benhamiae; [5]),MEC (Candida albicans [2]),MIC (Trichophyton benhamiae),MIC (Aspergillus fumigatus),MIC (Candida albicans [1])
OC(Cn1cncn1)(c1ccc(Cl)cc1Cl)C(O)(c1ccc(F)cc1)c1cccs1 (stereo not drawn),> 100 µg/mL,> 100 µg/mL,5 µg/mL,0.8 µg/mL,,,,
O=C(c1ccc(F)cc1)C(O)(Cn1cnnc1)c1ccccc1Cl (stereo not drawn),> 100 µg/mL,> 100 µg/mL,> 20 µg/mL,> 100 µg/mL,,,,
CC(C)[C@H]1OC(=O)O[C@@]1(Cn1cncn1)c1ccc(Cl)cc1,> 100 µg/mL,> 100 µg/mL,0.63 µg/mL,6.3 µg/mL,,,,
O=C(c1ccc(Cl)cc1)C(O)(Cn1cncn1)c1ccc(Cl)cc1 (stereo not drawn),> 100 µg/mL,50 µg/mL,20 µg/mL,0.39 µg/mL,,,,
Cc1ccc(C(=O)C(O)(Cn2cncn2)c2ccc(C)cc2)cc1 (stereo not drawn),> 100 µg/mL,> 100 µg/mL,20 µg/mL,1.56 µg/mL,,,,
O=C(c1ccccc1Cl)C(O)(Cn1cncn1)c1ccccc1 (stereo not drawn),> 100 µg/mL,> 100 µg/mL,> 20 µg/mL,1.6 µg/mL,,,,
CCCCC(O)(Cn1cncn1)C(=O)c1ccccc1Cl (stereo not drawn),50 µg/mL,> 100 µg/mL,0.63 µg/mL,0.4 µg/mL,,,,
O=C(c1ccccc1)C(O)(Cn1cncn1)c1ccccc1Cl (stereo not drawn),> 100 µg/mL,> 100 µg/mL,2.5 µg/mL,1.6 µg/mL,,,,
CC(O)(c1ccc(Cl)cc1)C(O)(Cn1cncn1)c1ccc(F)cc1 (stereo not drawn),> 100 µg/mL,> 100 µg/mL,2.5 µg/mL,0.4 µg/mL,,,,
CC(C)C(=O)C(O)(Cn1cncn1)c1ccc(Cl)cc1 (stereo in doubt; 13),,,,,0.08 µg/mL,,12.5 µg/mL,>100 µg/mL
OC(c1ccc(Cl)cc1)C(O)(Cn1cncn1)c1ccc(Cl)cc1 (stereo in doubt; 88),,,,,1.25 µg/mL,0.39 µg/mL,,50 µg/mL
CC(C)C(O)C(O)(Cn1cncn1)c1ccc(Cl)cc1 (stereo in doubt; 101),,,,,0.63 µg/mL,6.3 µg/mL,,
OC(c1ccc(F)cc1)C(O)(Cn1cncn1)c1ccc(Cl)cc1 (stereo in doubt; 104),,,,,2.5 µg/mL,6.3 µg/mL,,50 µg/mL
CCCC(O)C(O)(Cn1cncn1)c1ccc(Cl)cc1 (stereo in doubt; 106),,,,,0.16 µg/mL,1.6 µg/mL,,
O=C1O[C@H](c2ccc(Cl)cc2)[C@@](Cn2cncn2)(c2ccc(Cl)cc2Cl)O1 (stereo in doubt; 129),,,,,0.04 µg/mL,0.2 µg/mL,,
OC(Cn1cncn1)(c1ccc(F)cc1)C(O)(c1ccccc1)c1ccc(F)cc1 (stereo in doubt; 164),,,,,,>100 µg/mL,,
CC(C)C(C)(O)C(O)(Cn1cncn1)c1ccc(Cl)cc1Cl (stereo in doubt; 168),,,,,0.04 µg/mL,0.1 µg/mL,25 µg/mL,
CCC(O)(c1ccc(F)cc1)C(O)(Cn1cncn1)c1ccc(Cl)cc1 (stereo in doubt; 170),,,,,0.04 µg/mL,0.1 µg/mL,25 µg/mL,
CC(O)(c1ccc(F)cc1)C(O)(Cn1cncn1)c1ccccc1Cl (stereo in doubt; 181),,,,,1.25 µg/mL,0.1 µg/mL,6.3 µg/mL,
CCCCC(O)(c1ccc(F)cc1)C(O)(Cn1cncn1)c1ccccc1Cl (stereo in doubt; 188),,,,,2.5 µg/mL,0.2 µg/mL,>100 µg/mL,
CCCCC(O)(Cn1cncn1)C(C)(O)c1ccc(Cl)cc1 (stereo in doubt; 190),,,,,2.5 µg/mL,0.8 µg/mL,50 µg/mL,
